Results on 2 compounds are retold here after ChEMBL document CHEMBL3085761, “Synthesis, anticonvulsant and anti-inflammatory studies of new 1,4-dihydropyridin-4-yl-phenoxyacetohydrazones” (Eur J Med Chem, 2013).

Common to all, as to assay type: functional
The test system of assay [1] is Rattus norvegicus. Kind of assay: Antiinflammatory activity in Wistar rat assessed as inhibition of carrageenan-induced paw edema at 20 mg/kg administered 30 mins prior to carrageenan-challenge measured after 3 hrs by plethysmographic analysis relative to control. The method in brief:
(§1)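 Male or female Wistar rats (100–150 g), five per group, fasted overnight; 20 mg/kg given by stomach tube in 5 mL water. 30 min later 0.05 mL 1% carrageenan s.c. into left hind paw plantar side; paw volume by mercury plethysmography at 0, 30, 60, 120, 180 min; percent inhibition versus control, one-way ANOVA with Dunnett's test.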
(In general: The carrageenan paw model is a standard test of acute inflammation.)

The test system of assay [2] is Rattus norvegicus. Kind of assay: Antiinflammatory activity in Wistar rat assessed as inhibition of carrageenan-induced paw edema at 20 mg/kg administered 30 mins prior to carrageenan-challenge measured after 2 hrs by plethysmographic analysis relative to control. The method in brief:
as §1

Assay [3] deals with Rattus norvegicus. Kind of assay: Antiinflammatory activity in Wistar rat assessed as inhibition of carrageenan-induced paw edema at 20 mg/kg administered 30 mins prior to carrageenan-challenge measured after 30 mins by plethysmographic analysis relative to control. The method in brief:
as §1

The test system of assay [4] is Rattus norvegicus. Kind of assay: Antiinflammatory activity in Wistar rat assessed as inhibition of carrageenan-induced paw edema at 20 mg/kg administered 30 mins prior to carrageenan-challenge measured after 1 hr by plethysmographic analysis relative to control. An outline of the steps: as §1
Assay [5] relates to Mus musculus. Kind of assay: Anticonvulsant activity in ip dosed mouse assessed as protection against maximal electroshock-induced epileptic seizures after 4 hrs. The settings on record: read-out: MED. An outline of the steps: (§2)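 Mice (20–40 g), groups of six to ten; i.p. doses 30, 100 and 300 mg/kg; tested at 0.5 and 4 h. Stimulus 50 mA, 60 Hz, 0.2 s via corneal electrodes primed with anaesthetic electrolyte; abolition of hindlimb tonic extension scored as protection. Value is the minimal dose protecting at least 50% of animals.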
For orientation: In the maximal electroshock model the usual endpoint is tonic extension of the hind limbs.

In assay [6] the test system is Mus musculus. Kind of assay: Anticonvulsant activity in ip dosed mouse assessed as protection against maximal electroshock-induced epileptic seizures after 0.5 hrs. The settings on record: read-out: MED. The method in brief: as §2

A word on the inhibition in vivo: it is how much of the control response was suppressed. On to `O=C(O)Cc1ccccc1Nc1c(Cl)cccc1Cl` [DICLOFENAC SODIUM], for which the inhibition in vivo at 20 mg/kg in the assay with Rattus norvegicus [1] stood at 65.3%; with Rattus norvegicus [2] it was 61.1%; with Rattus norvegicus [3], 16.7%; in the assay on Rattus norvegicus [4], 41%.
For `O=C1NC(=O)C(c2ccccc2)(c2ccccc2)N1` [PHENYTOIN], the minimal effective dose with Mus musculus [5] and in the assay with Mus musculus [6] was 30 mg/kg each time.
